In ChEMBL document CHEMBL1158140, “Abietane diterpenoids from Salvia pachyphylla and S. clevelandii with cytotoxic activity against human cancer cell lines” (2006):

Assays:
Type in all cases: functional
A2780 = experiment: Cytotoxicity against human A2780 cells after 48 hrs by SRB assay; conditions: A2780, 48 h
Outline: (§1)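 RPMI 1640 with 5% heat-inactivated FCS and 2 mM L-glutamine, 37 °C, 5% CO2. Seeded per well at 6000 (SW1573, HBL-100), 7000 (A2780), 12 000 (WiDr) or 15 000 (T-47D). Triplicate, 1-100 µM from day 1 for 48 h; DMSO 0.25% v/v control. TCA-fixed, SRB OD 490 nm. Percentage growth from T0, T and control ODs gives GI50, mean ± SD of 3-5 experiments.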

SW1573 = experiment: Cytotoxicity against human SW1573 cells after 48 hrs by SRB assay; conditions: SW1573, 48 h; outline: as §1
WiDr = experiment: Cytotoxicity against human WiDr cells after 48 hrs by SRB assay; outline: as §1
T47D = experiment: Cytotoxicity against human T47D cells after 48 hrs by SRB assay; outline: as §1
HBL-100 = experiment: Cytotoxicity against human HBL100 cells after 48 hrs by SRB assay; conditions: HBL-100, 48 h; outline: as §1

SMILES | GI50 (A2780) | GI50 (SW1573) | GI50 (WiDr) | GI50 (T47D) | GI50 (HBL-100)
CC(C)c1cc2c(c(O)c1O)[C@@]13CCCC(C)(C)[C@@H]1C[C@@H]2OC3 | 5.4 µM | 22 µM | 32 µM | 32 µM | 4.6 µM
CC(C)c1cc2c(c(O)c1O)[C@@]13CCCC(C)(C)[C@@H]1[C@@H](O)[C@@H]2OC3=O [ISOROSMANOL] | 19 µM | 23 µM | > 100 µM | > 100 µM | 17 µM
CC(C)c1cc2c(c(O)c1O)[C@@]13CCCC(C)(C)[C@@H]1C[C@@H]2OC3=O [CARNOSOL] | 3.6 µM | 10 µM | 26 µM | 24 µM | 3.9 µM
COc1cc2c(cc1C(C)C)C(=O)C=C1C(C)(C)CCC[C@@]12C | 16 µM | 18 µM | 29 µM | 33 µM | 16 µM
CC(C)c1cc(C=O)c2c(c1O)OC(=O)[C@@]21CCCC(C)(C)[C@@H]1C=O [ROSMADIAL] | 36 µM | 32 µM | 59 µM | 48 µM | 26 µM
CC(C)C1=C[C@]2(O)CC[C@H]3C(C)(C)CCC[C@]3(C)C2=CC1=O | 19 µM | 29 µM | 83 µM | 82 µM | 26 µM
CC(C)C1=C[C@@]23CC[C@H]4C(C)(C)CCC[C@]4(CO2)C3=C(O)C1=O [PACHYPHYLLONE] | 14 µM | 23 µM | 36 µM | 32 µM | 22 µM
CC(CO)c1cc2c(c(O)c1O)[C@@]13CCCC(C)(C)[C@@H]1C[C@@H]2OC3=O (stereo not given in full) | 3.6 µM | 9 µM | 28 µM | 35 µM | 3.6 µM
